Measurements from ChEMBL document CHEMBL4304816, “A Novel Biphenyl-based Chemotype of Retinoid X Receptor Ligands Enables Subtype and Heterodimer Preferences” (ACS Med Chem Lett, 2019).
Converted amounts (≈) assume the structure as drawn. The source made the active and inactive calls. The rule behind the calls is not given here.

Experiments:
[1] = Agonist activity at full-length human RXR/LXR expressed in HEK293T cells at 1 uM after 14 to 16 hrs by dual-glo luciferase reporter gene assay relative to untreated control; type: cell-based; settings: HEK-293T, read-out: Activity
How it was run: (§1)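 RXR:LXR or RXR:PPARγ heterodimer reporter assay with test compound alone. Activation expressed relative to 0.1% DMSO vehicle. Three independent experiments, each in duplicate; mean reported.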

Homo sapiens [2] = species: Homo sapiens; experiment: Agonist activity at full-length human PPARgamma/RXR expressed in HEK293T cells at 5 uM after 14 to 16 hrs in presence of 1 uM rosiglitazone by dual-glo luciferase reporter gene assay relative to rosiglitazone; type: cell-based
How it was run: (§2)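 Synergy format: the test compound was co-applied with the partner-receptor reference agonist at 1 μM, either T0901317 (RXR:LXR) or rosiglitazone (RXR:PPARγ). Relative synergistic activation was derived from three independent experiments, each in duplicate; mean reported.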

[3] = biological target: T1, Retinoic acid receptor RXR-gamma (Homo sapiens) (UniProt P48443); experiment: Agonist activity at Gal4-LBD fused RXRgamma (unknown origin) expressed in HEK293T cells at 0.1 to 3 uM after 14 to 16 hrs in presence of RXR antagonist HX531 by dual-Glo luciferase reporter gene assay; type: cell-based
T1 sequence (whole entry): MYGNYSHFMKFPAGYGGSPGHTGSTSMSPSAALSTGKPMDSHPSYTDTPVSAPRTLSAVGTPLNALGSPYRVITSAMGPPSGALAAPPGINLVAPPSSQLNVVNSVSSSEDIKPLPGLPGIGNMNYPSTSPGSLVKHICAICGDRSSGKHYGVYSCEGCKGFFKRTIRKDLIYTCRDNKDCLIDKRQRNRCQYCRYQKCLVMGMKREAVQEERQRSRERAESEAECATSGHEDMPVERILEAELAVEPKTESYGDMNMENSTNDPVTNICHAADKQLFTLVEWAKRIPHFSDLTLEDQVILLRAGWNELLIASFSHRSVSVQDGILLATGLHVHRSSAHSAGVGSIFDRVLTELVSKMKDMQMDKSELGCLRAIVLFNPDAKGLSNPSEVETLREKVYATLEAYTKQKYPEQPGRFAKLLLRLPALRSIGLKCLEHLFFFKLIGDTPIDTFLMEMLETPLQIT

[4] = biological target: T2, Retinoic acid receptor RXR-alpha (Homo sapiens) (UniProt P19793); experiment: Agonist activity at Gal4-LBD fused RXRalpha (unknown origin) expressed in HEK293T cells at 0.1 to 3 uM after 14 to 16 hrs in presence of RXR antagonist HX531 by dual-Glo luciferase reporter gene assay; type: cell-based
T2 sequence (whole entry): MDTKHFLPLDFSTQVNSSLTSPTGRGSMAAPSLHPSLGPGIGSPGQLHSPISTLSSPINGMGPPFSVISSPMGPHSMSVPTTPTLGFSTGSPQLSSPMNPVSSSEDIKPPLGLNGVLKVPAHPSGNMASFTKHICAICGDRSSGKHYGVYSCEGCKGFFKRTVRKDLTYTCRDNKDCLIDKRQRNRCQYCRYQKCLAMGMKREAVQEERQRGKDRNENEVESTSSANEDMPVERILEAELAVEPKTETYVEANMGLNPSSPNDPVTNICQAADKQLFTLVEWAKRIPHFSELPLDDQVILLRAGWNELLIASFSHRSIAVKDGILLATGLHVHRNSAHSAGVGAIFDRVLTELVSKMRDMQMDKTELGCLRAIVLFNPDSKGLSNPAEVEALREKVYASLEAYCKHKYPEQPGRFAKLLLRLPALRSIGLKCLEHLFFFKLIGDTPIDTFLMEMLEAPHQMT

[5] = biological target: T3, Retinoic acid receptor RXR-gamma (Homo sapiens, UniProt P48443); experiment: Agonist activity at Gal4-LBD fused RXRgamma (unknown origin) expressed in HEK293T cells after 14 to 16 hrs by dual-Glo luciferase assay; type: cell-based
T3 sequence (P48443 whole entry): T1 sequence (whole entry)
How it was run: (§3)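 Gal4-hybrid RXRα/β/γ reporter gene assays in HEK293T cells. Fold activation is the maximal fold activation versus 0.1% DMSO.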

[6] = biological target: T4, Retinoic acid receptor RXR-beta (Homo sapiens, UniProt P28702); experiment: Agonist activity at Gal4-LBD fused RXRbeta (unknown origin) expressed in HEK293T cells after 14 to 16 hrs by dual-Glo luciferase assay; type: cell-based; how it was run: as §3
T4 sequence (P28702 whole entry): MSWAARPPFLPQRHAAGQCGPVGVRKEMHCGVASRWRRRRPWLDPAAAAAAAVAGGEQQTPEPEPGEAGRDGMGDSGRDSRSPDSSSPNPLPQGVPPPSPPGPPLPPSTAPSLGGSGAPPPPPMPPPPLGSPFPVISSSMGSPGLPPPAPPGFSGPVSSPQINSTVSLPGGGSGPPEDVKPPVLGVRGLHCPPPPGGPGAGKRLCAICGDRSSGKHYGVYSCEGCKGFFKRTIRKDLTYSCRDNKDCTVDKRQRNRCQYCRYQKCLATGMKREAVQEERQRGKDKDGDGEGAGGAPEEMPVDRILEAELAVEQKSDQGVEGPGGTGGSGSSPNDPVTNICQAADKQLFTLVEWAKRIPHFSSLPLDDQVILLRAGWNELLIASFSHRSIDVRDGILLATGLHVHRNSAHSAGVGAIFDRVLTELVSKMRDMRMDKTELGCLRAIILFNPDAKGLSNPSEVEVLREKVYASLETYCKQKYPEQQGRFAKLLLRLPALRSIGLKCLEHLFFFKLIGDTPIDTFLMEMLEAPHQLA

[7] = biological target: T5, Retinoic acid receptor RXR-alpha (Homo sapiens, UniProt P19793); experiment: Agonist activity at Gal4-LBD fused RXRalpha (unknown origin) expressed in HEK293T cells after 14 to 16 hrs by dual-Glo luciferase assay; type: cell-based; how it was run: as §3
T5 sequence (P19793 whole entry): T2 sequence (whole entry)

[8] = Agonist activity at full-length human RXR/LXR expressed in HEK293T cells at 5 uM after 14 to 16 hrs by dual-glo luciferase reporter gene assay relative to untreated control; type: cell-based; settings: HEK-293T, read-out: Activity; how it was run: as §1
[9] = Agonist activity at full-length human RXR/LXR expressed in HEK293T cells at 5 uM after 14 to 16 hrs in presence of 1 uM T0901317 by dual-glo luciferase reporter gene assay relative to T0901317; type: cell-based; settings: HEK-293T, read-out: Activity; how it was run: as §2
Homo sapiens [10] = species: Homo sapiens; experiment: Agonist activity at full-length human PPARgamma/RXR expressed in HEK293T cells at 5 uM after 14 to 16 hrs by dual-glo luciferase reporter gene assay relative to untreated control; type: cell-based; how it was run: as §1
[11] = biological target: T6, Retinoic acid receptor RXR-beta (Homo sapiens) (UniProt P28702); experiment: Agonist activity at Gal4-LBD fused RXRbeta (unknown origin) expressed in HEK293T cells at 0.1 to 3 uM after 14 to 16 hrs in presence of RXR antagonist HX531 by dual-Glo luciferase reporter gene assay; type: cell-based
T6 sequence (whole entry): T4 sequence (P28702 whole entry)

[12] = Agonist activity at full-length human RXR/LXR expressed in HEK293T cells at 0.3 uM after 14 to 16 hrs in presence of 1 uM T0901317 by dual-glo luciferase reporter gene assay relative to T0901317; type: cell-based; settings: HEK-293T, read-out: Activity; how it was run: as §2
Homo sapiens [13] = species: Homo sapiens; experiment: Agonist activity at full-length human PPARgamma/RXR expressed in HEK293T cells at 0.3 uM after 14 to 16 hrs in presence of 1 uM rosiglitazone by dual-glo luciferase reporter gene assay relative to rosiglitazone; type: cell-based
How it was run: (§4)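 RXR:PPARγ heterodimer reporter assay run with reference PPARγ agonist rosiglitazone (1 μM) co-applied. Read-out is mean relative synergistic activation, from three independent experiments each run in duplicate.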

[14] = Agonist activity at full-length human RXR/LXR expressed in HEK293T cells at 0.3 uM after 14 to 16 hrs by dual-glo luciferase reporter gene assay relative to untreated control; type: cell-based; settings: HEK-293T, read-out: Activity; how it was run: as §1
[15] = Solubility of compound at 3 mg after 24 hrs by HPLC analysis; type: physicochemical
Homo sapiens [16] = species: Homo sapiens; experiment: Agonist activity at full-length human PPARgamma/RXR expressed in HEK293T cells at 0.3 uM after 14 to 16 hrs by dual-glo luciferase reporter gene assay relative to untreated control; type: cell-based
How it was run: (§5)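 RXR:PPARγ heterodimer reporter assay in HEK293T cells with test compound alone. Mean relative activation is taken versus 0.1% DMSO, from three independent experiments each run in duplicate.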

Homo sapiens [17] = species: Homo sapiens; experiment: Agonist activity at full-length human RXR/PPARgamma expressed in HEK293T cells at 1 uM after 14 to 16 hrs by dual-glo luciferase reporter gene assay relative to untreated control; type: cell-based; how it was run: as §1
[18] = Agonist activity at full-length human RXR/LXR expressed in HEK293T cells at 10 uM after 14 to 16 hrs by dual-glo luciferase reporter gene assay relative to untreated control; type: cell-based; settings: HEK-293T, read-out: Activity; how it was run: as §1
[19] = Metabolic stability in Wistar rat liver microsomes at 10 uM preincubated for 5 mins followed by microsomes addition in presence of NADPH measured up to 60 mins by HPLC analysis; type: ADME, Microsome; settings: 1 h
[20] = Agonist activity at full-length human RXR/LXR expressed in HEK293T cells at 10 uM after 14 to 16 hrs in presence of 1 uM T0901317 by dual-glo luciferase reporter gene assay relative to T0901317; type: cell-based; settings: HEK-293T, read-out: Activity; how it was run: as §2
Homo sapiens [21] = species: Homo sapiens; experiment: Agonist activity at full-length human PPARgamma/RXR expressed in HEK293T cells at 10 uM after 14 to 16 hrs by dual-glo luciferase reporter gene assay relative to untreated control; type: cell-based; how it was run: as §5
Homo sapiens [22] = species: Homo sapiens; experiment: Agonist activity at full-length human PPARgamma/RXR expressed in HEK293T cells at 10 uM after 14 to 16 hrs in presence of 1 uM rosiglitazone by dual-glo luciferase reporter gene assay relative to rosiglitazone; type: cell-based; how it was run: as §4
[23] = Agonist activity at full-length human RXR/LXR expressed in HEK293T cells at 25 uM after 14 to 16 hrs in presence of 1 uM T0901317 by dual-glo luciferase reporter gene assay relative to T0901317; type: cell-based; settings: HEK-293T, read-out: Activity; how it was run: as §2
[24] = biological target: T1, Retinoic acid receptor RXR-gamma (Homo sapiens); experiment: Agonist activity at Gal4-LBD fused RXRgamma (unknown origin) expressed in HEK293T cells at 30 uM after 14 to 16 hrs by dual-Glo luciferase assay; type: cell-based
[25] = Agonist activity at full-length human RXR/LXR expressed in HEK293T cells at 25 uM after 14 to 16 hrs by dual-glo luciferase reporter gene assay relative to untreated control; type: cell-based; settings: HEK-293T, read-out: Activity; how it was run: as §1
Homo sapiens [26] = species: Homo sapiens; experiment: Agonist activity at full-length human PPARgamma/RXR expressed in HEK293T cells at 25 uM after 14 to 16 hrs by dual-glo luciferase reporter gene assay relative to untreated control; type: cell-based; how it was run: as §5

Compound: O=S(=O)(c1ccccc1)N(CC(F)(F)F)c1ccc(C(O)(C(F)(F)F)C(F)(F)F)cc1 [T091317]
- activity at 1 µM [1]: 380%

Compound: CC(C)(C)c1cc(-c2ccc(CC(=O)O)cc2)cc(C(C)(C)C)c1
- Activity (Homo sapiens [2]): 108%
- Activity [3]: inactive
- Activity [4]: inactive
- EC50 [5]: 3300 nM
- EC50 [6]: 800 nM
- EC50 [7]: 470 nM
- activity at 5 µM [8]: 89%
- activity at 5 µM [9]: 82%
- Activity (Homo sapiens [10]): 173%
- Activity [11]: inactive

Compound: C=C(c1ccc(C(=O)O)cc1)c1cc2c(cc1C)C(C)(C)CCC2(C)C [BEXAROTENE]
- activity at 0.3 µM [12]: 665%
- Activity (Homo sapiens [13]): 423%
- activity at 0.3 µM [14]: 200%
- solubility at 24 h [15]: 0.3 µg/mL (≈ 0.861 µM)
- Activity (Homo sapiens [16]): 330%

Compound: CN(CCOc1ccc(CC2SC(=O)NC2=O)cc1)c1ccccn1 (stereo not given)
- Activity (Homo sapiens [17]): 224%

Compound: O=C(O)Cc1ccc(-c2cc(C(F)(F)F)cc(C(F)(F)F)c2)cc1
- activity at 10 µM [18]: 132%
- Activity [3]: inactive
- Activity [4]: inactive
- EC50 [5]: 220 nM
- Stability [19]: Stable
- EC50 [6]: 150 nM
- EC50 [7]: 80 nM
- activity at 10 µM [20]: 127%
- Activity (Homo sapiens [21]): 267%
- Activity [11]: inactive
- solubility at 24 h [15]: 1.15 µg/mL (≈ 3.3 µM)
- Activity (Homo sapiens [22]): 154%

Compound: O=C(O)c1cccc(-c2cc(Cl)cc(Cl)c2)c1
- activity at 25 µM [23]: 42%
- EC50 [6]: 13100 nM
- EC50 [7]: 15500 nM
- Activity [24]: inactive
- activity at 25 µM [25]: 67%
- Activity (Homo sapiens [26]): 82%
